{
  "source": "ChEMBL document CHEMBL1177846",
  "about": "“Benzylidene/2-chlorobenzylidene hydrazides: synthesis, antimicrobial activity, QSAR studies and antiviral evaluation” (Eur J Med Chem, 2010)",
  "key": {"Human alphaherpesvirus 2": {"tested_on": "Human alphaherpesvirus 2", "assay": "Antiviral activity against Herpes simplex virus 2 G infected in human HEL cells assessed as inhibition of virus-induced cytopathic effect after 3 days by MTS assay", "format": "functional, organism-based", "conditions": "strain G", "outline": "(§1)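 Confluent cell monolayers were infected with 100 CCID50 of virus and allowed 2 h adsorption at 37 °C. Virus was then removed and serial compound dilutions were added. Cultures were incubated at 37 °C for 3 days, until CPE was complete in the untreated virus control. EC50 was the concentration giving 50% inhibition of virus-induced CPE, by visual score or by MTS formazan cell viability.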"}, "Vaccinia virus": {"tested_on": "Vaccinia virus", "assay": "Antiviral activity against Vaccinia virus infected in human HEL cells assessed as inhibition of virus-induced cytopathic effect after 3 days by MTS assay", "format": "functional, organism-based", "conditions": "Orthopoxvirus vaccinia", "outline": "as §1"}, "Human alphaherpesvirus 1 [1]": {"tested_on": "Human alphaherpesvirus 1", "assay": "Antiviral activity against acyclovir-resistant […] kinase-deficient HSV1 KOS infected in human HEL cells assessed as inhibition of virus-induced cytopathic effect after 3 days by MTS assay", "format": "functional, organism-based", "outline": "as §1"}, "[2]": {"tested_on": "Respiratory syncytial virus", "assay": "Antiviral activity against RSV infected in human HeLa cells assessed as inhibition of virus-induced cytopathic effect after 3 days by MTS assay", "format": "functional, organism-based", "conditions": "72 h", "outline": "as §1"}, "Candida albicans": {"tested_on": "Candida albicans", "assay": "Antifungal activity against Candida albicans after 48 hrs by serial dilution method", "format": "functional", "outline": "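Serial compound dilutions in Sabouraud dextrose broth (tube dilution), incubated 37 °C for 48 h. MIC was read as the lowest concentration with no growth.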"}, "[3]": {"tested_on": "Mammalian orthoreovirus 1", "assay": "Antiviral activity against Reovirus 1 infected in african green monkey Vero cells assessed as inhibition of virus-induced cytopathic effect after 3 days by MTS assay", "format": "functional, organism-based", "outline": "as §1"}, "Felid alphaherpesvirus 1": {"tested_on": "Felid alphaherpesvirus 1", "assay": "Antiviral activity against Feline herpesvirus 1 infected in […] cells assessed as inhibition of virus-induced cytopathic effect after 3 days by MTS assay", "format": "functional, organism-based", "outline": "as §1"}, "Sindbis virus": {"tested_on": "Sindbis virus", "assay": "Antiviral activity against Simbidis virus infected in african green monkey Vero cells assessed as inhibition of virus-induced cytopathic effect after 3 days by MTS assay", "format": "functional, organism-based", "outline": "as §1"}, "Bacillus subtilis": {"tested_on": "Bacillus subtilis", "assay": "Antibacterial activity against Bacillus subtilis after 24 hrs by serial dilution method", "format": "functional"}, "Human alphaherpesvirus 1 [4]": {"tested_on": "Human alphaherpesvirus 1", "assay": "Antiviral activity against Herpes simplex virus 1 KOS infected in human HEL cells assessed as inhibition of virus-induced cytopathic effect after 3 days by MTS assay", "format": "functional, organism-based", "outline": "as §1"}, "Influenza A virus [5]": {"tested_on": "Influenza A virus", "assay": "Antiviral activity against influenza A virus H3N2 infected in MDCK cells assessed as inhibition of virus-induced cytopathic effect after 3 days by MTS assay", "format": "functional, organism-based", "outline": "as §1"}, "Influenza B virus": {"tested_on": "Influenza B virus", "assay": "Antiviral activity against influenza B virus infected in MDCK cells assessed as inhibition of virus-induced cytopathic effect after 3 days by MTS assay", "format": "functional, organism-based", "outline": "as §1"}, "Punta Toro virus": {"tested_on": "Punta Toro virus", "assay": "Antiviral activity against Punta toro virus infected in african green monkey Vero cells assessed as inhibition of virus-induced cytopathic effect after 3 days by MTS assay", "format": "functional, organism-based", "outline": "as §1"}, "Influenza A virus [6]": {"tested_on": "Influenza A virus", "assay": "Antiviral activity against influenza A virus H1N1 infected in MDCK cells assessed as inhibition of virus-induced cytopathic effect after 3 days by MTS assay", "format": "functional, organism-based", "outline": "as §1"}, "Human respirovirus 3": {"tested_on": "Human respirovirus 3", "assay": "Antiviral activity against Parainfluenza 3 virus infected in african green monkey Vero cells assessed as inhibition of virus-induced cytopathic effect after 3 days by MTS assay", "format": "functional, organism-based", "outline": "as §1"}, "[7]": {"tested_on": "Vesicular stomatitis virus", "assay": "Antiviral activity against VSV infected in human HeLa cells assessed as inhibition of virus-induced cytopathic effect after 3 days by MTS assay", "format": "functional, organism-based", "conditions": "72 h", "outline": "as §1"}, "Escherichia coli": {"tested_on": "Escherichia coli", "assay": "Antibacterial activity against Escherichia coli after 24 hrs by serial dilution method", "format": "functional"}, "Aspergillus niger": {"tested_on": "Aspergillus niger", "assay": "Antifungal activity against Aspergillus niger after 7 days by serial dilution method", "format": "functional"}, "Coxsackievirus B4 [8]": {"tested_on": "Coxsackievirus B4", "assay": "Antiviral activity against Coxsackie virus B4 infected in human HeLa cells assessed as inhibition of virus-induced cytopathic effect after 3 days by MTS assay", "format": "functional, organism-based", "conditions": "Enterovirus B, 72 h", "outline": "as §1"}, "Coxsackievirus B4 [9]": {"tested_on": "Coxsackievirus B4", "assay": "Antiviral activity against Coxsackie virus B4 infected in african green monkey Vero cells assessed as inhibition of virus-induced cytopathic effect after 3 days by MTS assay", "format": "functional, organism-based", "outline": "as §1"}, "[10]": {"tested_on": "Vesicular stomatitis virus", "assay": "Antiviral activity against VSV infected in human HEL cells assessed as inhibition of virus-induced cytopathic effect after 3 days by MTS assay", "format": "functional, organism-based", "outline": "as §1"}, "Feline coronavirus": {"tested_on": "Feline coronavirus", "assay": "Antiviral activity against Feline caronavirus infected in […] cells assessed as inhibition of virus-induced cytopathic effect after 3 days by MTS assay", "format": "functional, organism-based", "outline": "as §1"}, "HeLa": {"tested_on": "HeLa", "assay": "(§2) Cytotoxicity against human HeLa cells after 3 days by MTS assay", "format": "cell-based", "conditions": "hela, 72 h", "outline": "(§3)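 Uninfected HeLa cells were run in parallel with the antiviral assay and exposed to serial compound dilutions. CC50 is the 50% cytotoxic concentration from colorimetric formazan-based MTS cell viability.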"}, "[11]": {"assay": "as §2", "format": "cell-based", "conditions": "HeLa cells", "outline": "as §3"}, "Staphylococcus aureus": {"tested_on": "Staphylococcus aureus", "assay": "Antibacterial activity against Staphylococcus aureus after 24 hrs by serial dilution method", "format": "functional"}},
  "note": "Activity calls are given as the source filed them. The calls are words filed in the database; no cut-off is given here.",
  "data": [
    {"smiles": "COc1cc(OC)cc(C(=O)N/N=C/c2ccccc2)c1", "values": [
      {"measurement": "inhibition", "setting": "Human alphaherpesvirus 2", "value": "inactive"},
      {"measurement": "inhibition", "setting": "Vaccinia virus", "value": "inactive"},
      {"measurement": "inhibition", "setting": "Human alphaherpesvirus 1 [1]", "value": "inactive"},
      {"measurement": "EC50", "setting": "[2]", "value": "> 20", "unit": "µg/mL"},
      {"measurement": "MFC", "setting": "Candida albicans", "value": 0.011, "unit": "uM/ml"},
      {"measurement": "inhibition", "setting": "[3]", "value": "inactive"},
      {"measurement": "inhibition", "setting": "Felid alphaherpesvirus 1", "value": "inactive"},
      {"measurement": "inhibition", "setting": "Sindbis virus", "value": "inactive"},
      {"measurement": "MBC", "setting": "Bacillus subtilis", "value": 0.044, "unit": "uM/ml"},
      {"measurement": "inhibition", "setting": "Human alphaherpesvirus 1 [4]", "value": "inactive"},
      {"measurement": "inhibition", "setting": "Influenza A virus [5]", "value": "inactive"},
      {"measurement": "inhibition", "setting": "Influenza B virus", "value": "inactive"},
      {"measurement": "inhibition", "setting": "Punta Toro virus", "value": "inactive"},
      {"measurement": "inhibition", "setting": "Influenza A virus [6]", "value": "inactive"},
      {"measurement": "inhibition", "setting": "Human respirovirus 3", "value": "inactive"},
      {"measurement": "EC50", "setting": "[7]", "value": 6.5, "unit": "µg/mL"},
      {"measurement": "MBC", "setting": "Escherichia coli", "value": 0.177, "unit": "uM/ml"},
      {"measurement": "-logMIC", "setting": "Aspergillus niger", "value": 1.66},
      {"measurement": "MFC", "setting": "Aspergillus niger", "value": 0.022, "unit": "uM/ml"},
      {"measurement": "EC50", "setting": "Coxsackievirus B4 [8]", "value": "> 20", "unit": "µg/mL"},
      {"measurement": "inhibition", "setting": "Coxsackievirus B4 [9]", "value": "inactive"},
      {"measurement": "inhibition", "setting": "[10]", "value": "inactive"},
      {"measurement": "inhibition", "setting": "Feline coronavirus", "value": "inactive"},
      {"measurement": "CC50", "setting": "HeLa", "value": 61.2, "unit": "µg/mL"},
      {"measurement": "MCC at 72 h", "setting": "[11]", "value": 100, "unit": "µg/mL"},
      {"measurement": "MBC", "setting": "Staphylococcus aureus", "value": 0.088, "unit": "uM/ml"}
    ]}
  ]
}
